High-throughput results deposited in PubChem BioAssay by several laboratories.
Shown are actives, neighbours in structure and some others; about 3.1% of the full set was active somewhere.
TAG inh – triacylglycerol accumulation inhibition; H9c2 cells, Nile Red lipid (TAG) fluorescence; cells loaded with 200 µM oleic acid; inhibition, % at 12.5 µM; 0.66% of 230,000 active; AID 651582;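 active = pattern-corrected inhibition of lipid staining of at least 50% with the nuclear-stain viability signal not falling by more than 50%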;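 note: 0% = DMSO wells and 100% = triacsin C control wells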
T cruzi inh – blocks replication of Trypanosoma cruzi. inhibition, % (no concentration beside the values). AID 1885. T. cruzi beta-gal in NIH3T3, luminescence, 90 h. 1.4% of 300,000 active;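 active = mean inhibition across valid replicates above about 55%, limit read from the data; inconclusive = mean below that limit but half or more replicates reach it; inactive = mean below it, under half of replicates reach it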;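 note: signal also drops with host cell toxicity which is not excluded here; 0% = plate median of DMSO wells and 100% = zero luminescence signal; higher percent means less beta-gal luminescence so fewer parasites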
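Assay system: NIH/3T3 host cells with β-galactosidase reporter T. cruzi; input: 5,000 host fibroblasts per well; compound: single 50 nL compound addition per well in DMSO; timing: ≥90 h infection period, 3 h prior cell attachment; measured by: GalScreen β-gal luminescence, detergent lysis, 60 min; evaluation: percent inhibition of parasite-derived β-gal signal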
CSC inhib – blocks cancer stem cells | AID 2717 | 1.1% of 300,000 active | cancer stem cell-like cells viability, luminescence | inhibition, % at 7.5 µM; in the data active = inhibition above about 75%; inconclusive = no clear call, values can overlap the other calls; tested in HMLE shEcad cells
Calb FLC – C. albicans growth modulation with fluconazole; C. albicans CaCi-2 + fluconazole, Alamar Blue growth, 48 h; 0.57% of 300,000 active; growth inhibition, % (concentration not given with the values);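 active = growth inhibition above about 58% in most replicates, limit read from the data, passing the limit was not always enough; inconclusive = exactly half the replicates above a set limit; inactive = most replicates below a set limit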;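 note: all wells also contain fluconazole at 8 µg/ml as a sub-toxic cotreatment; 0% = median of DMSO wells and 100% = median of geldanamycin control wells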
Beta cell apopt – beta cell apoptosis inhibition; INS-1E cytokine-induced death, ATP luminescence, 48 h; percent of positive-control rescue, neutral wells zero; protection from apoptosis, % (test concentration not listed); 0.8% of 300,000 active; AID 435005;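 active = Every replicate reaches about 75%, or at least half do and their mean reaches it too, limit read from the data; inconclusive = At least half of replicates reach the limit but their mean does not; inactive = Under half of replicates reach the limit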;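 note: 0% = cytokine-treated negative control wells and 100% = positive control rescue; higher means more ATP so stronger rescue from cytokine killing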
A1 inh – inhibitors of the anti-apoptotic protein A1, read as caspase activation | MEF A1-2A-BIM cells, Caspase-Glo 3/7 luminescence, 3 h; percent of clofoctol response, vehicle zero | caspase activation, % (no concentration beside the values) | 0.066% of 330,000 active;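 active = over half of replicate activation scores above 10%, or exactly half above 10 with the replicate mean above 10; inconclusive = replicate mean below 10 yet half the replicates above 10; inactive = over half of replicates below 10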
* hit, by the source's call; ? = inconclusive; nt = not tested or not shown.

SMILES	TAG inh	T cruzi inh	CSC inhib	Calb FLC	Beta cell apopt	A1 inh
Cc1ccc(S(=O)(=O)N2CCC(C(=O)Nc3ccc(S(=O)(=O)N4CCCC4)cc3)CC2)cc1C	-4	74*	6	2	7	2
CN1CCN(C(=O)CCCN2C(=O)/C(=C/c3cccc(Br)c3)SC2=S)CC1	nt	66*	nt	-1	nt	nt
COc1ccc(Cl)cc1NC(=O)CN(C)C(=O)c1sccc1-c1ccccc1	-31	nt	16	nt	-7	0
Cc1ccc(S(=O)(=O)N2CCOCC2)cc1NC(=O)c1cc2c(s1)CCC2	18	52	6	8	-3	1
O=C(Cc1ccsc1)NCc1ccccc1F	-21	-18	-9	-9	-8	0
O=C(COc1ncnc2ccccc12)NC1CCCCC1	-11	nt	-16	nt	-5	0
COc1ccccc1-c1sc2cc3c(cc2c1C#Cc1cncn1C)OCO3	-34	nt	138*	nt	8	-1
CCCCCCCCOC(=O)c1c(CSC(=N)N)n(C)c2cc(Br)c(OC(C)=O)cc12	104	22	76*	15	-1	0
O=C(NCCCc1ccccc1)Nc1cccc(Cl)c1	nt	20	21	107*	4	0
Cc1ccc(OCc2cc(C(=O)N(CCO)Cc3cccs3)no2)cc1C	-7	8	12	3	-3	0
NC(=S)N1N=C(c2ccccc2)CC1=O	-10	nt	nt	nt	nt	nt
COc1ccc(-c2nn(-c3ccccc3)cc2/C=N/Nc2ccc3ccccc3n2)cc1OC	nt	47	5	-14	86*	1
O=C(Nc1cc(Cl)cc(Cl)c1)C1CCCC1	-1	7	13	-1	8	1
S=c1[nH]c2ccc3ccccc3c2[nH]1	nt	-22	1	3	-2	1
CN1CCC(N(C)S(=O)(=O)c2ccc(NC(=O)COc3cccc(Cl)c3)cc2)CC1	23	56*	-3	9	-1	0
O=S(=O)(c1ccc(Cl)cc1)N1CCN(Cc2ccc(O)c3ncccc23)CC1	53*	55*	89*	95*	86*	0
CC1(NC(=O)CC(c2ccccc2)(c2ccccc2)c2ccccc2)CCN(CCCc2ccccc2)C1=O (stereo not given)	10	nt	100*	nt	31	1
O=[N+]([O-])c1ccc(/C=N/N2CCN(c3ccncc3S(=O)(=O)N3CCCCC3)CC2)cc1	nt	50	8	6	2	1
COc1cc(SC)ccc1C(=O)Nc1nc2ccccc2[nH]1	nt	-3	-5	-6	106*	0
O=C(NCc1cccnc1)c1ccc(COc2ccc(Cl)cc2)cc1	nt	0	29	16	22	0
Cc1ccccc1-c1cccc([C@@H]2C[C@H]3[C@H](CON3C)CN2C(=O)CCc2ccccc2)c1	-18	nt	nt	nt	nt	nt
Cc1c(C(=O)Nc2nc3ccccc3[nH]2)oc2ccc(Br)cc12	nt	56*	-6	-11	12	0
CC(NCc1ccc(OCc2ccc(Cl)cc2)cc1)C(O)c1ccccc1 (stereo not given)	30	45	102*	-3	35	-1
O=C(OCn1ncc(Br)c(Br)c1=O)c1c(F)cccc1F	nt	39	-3	3	112*	0
Cc1cc(N/N=C/c2c[nH]c3ccccc23)c2ccccc2n1	15	-7	20	20	-15	1
SMILES	TAG inh	T cruzi inh	CSC inhib	Calb FLC	Beta cell apopt	A1 inh
O=C(COc1ncnc2cc([N+](=O)[O-])ccc12)NC(=O)NC1CCCCC1	nt	67*	-6	-6	-4	0
Cc1csc(SCC(=O)Nc2cc(S(=O)(=O)N(C)C)ccc2C)n1	-20	-1	-2	-3	-2	0
O=C(CCN=C1NS(=O)(=O)c2ccccc21)Nc1ccc(F)cc1Cl	-5	nt	-3	nt	4	0
COC(=O)c1cc(C)c(C)cc1NC1OC(CO)C(O)C1O (stereo not given)	9	nt	nt	nt	nt	nt
CCN(CC)c1ccc(NC2=C(Cl)C(=O)c3ccccc3C2=O)cc1	nt	nt	106*	nt	1	?
CCOC(=O)/C(=C\c1ccc([N+](=O)[O-])o1)NC(=O)c1ccccc1	nt	68*	0	68	-8	1
CCn1c(C)nc2cc(C(=O)NNC(=S)Nc3ccccc3Cl)ccc21	nt	-3	-7	-4	3	-1
CCCCN(C(=O)c1cccc(S(=O)(=O)N(CC)c2ccccc2)c1)c1c(N)n(CCCC)c(=O)[nH]c1=O	10	nt	nt	nt	nt	nt
CCCn1c(N)c(N(CCOC)C(=O)CSc2cc(C)c3cccc(C)c3n2)c(=O)[nH]c1=O	-3	nt	nt	nt	-4	1
CCOc1ccc(Nc2c3ccccc3nc3ccccc23)cc1	-4	50	56	61	79*	1
O=C(Nc1cccc(F)c1)NC1CCN(Cc2ccccc2)CC1	nt	60*	-5	-1	-5	0
Clc1ccc2c(N/N=C/c3ccc(Br)cc3)ccnc2c1	21	47	98*	4	54	1
CCCCNc1nc(N(C)c2ccccc2)nc(-n2ccnc2)n1	nt	61*	-16	9	12	1
CN(C)CCCn1c(-c2ccccc2)nc(=S)c2c1CCCC2	nt	59*	nt	-9	-3	nt
O=[N+]([O-])c1nn(-c2ccc3c(c2)OCCO3)n(O)c1=NCc1ccc(F)cc1Cl	6	25	-1	-5	-5	-6
CC(=O)c1cc(CN2CCN(Cc3ccc(C)cc3)C(CCO)C2)cs1 (stereo not given)	nt	46	5	-8	1	1
Cc1[nH]c2c(ccc3ccccc32)c1C1C(CCN)C1(C)C (stereo not given)	42	65*	62	7	?	0
CCc1ccc2nc(NC(=O)C3CSC4(C)CCC(=O)N34)sc2c1 (stereo not given)	6	-2	14	-3	-1	-1
c1ccc(-c2sc3ccccc3c2-c2ccc(OCCN3CCCC3)cc2)cc1	38	nt	107*	nt	6	3
COc1ccc(OC)c(NC(=O)c2nnn(Cc3ccccc3C)c2N)c1	-22	2	106*	12	-6	0
Cc1ccc(S(=O)(=O)CCC(=O)OCc2nnc(-c3ccc([N+](=O)[O-])cc3)o2)cc1	4	nt	nt	nt	nt	nt
